Experimental data from different studies.
≈ marks a conversion by molar mass, not a printed value.

COc1cc(OC)c(OC)cc1C=C1Oc2ccccc2C1=O  inhibition (Streptococcus mutans; microbial growth; UA159; 50 µM): 30%
O=C1NC(=S)S/C1=C\c1ccc(-c2ccc(N(c3ccccc3)c3ccccc3)cc2)cc1  MBC (Streptococcus mutans; microbial killing, broth dilution; ATCC25175): > 1000 µg/mL
C/C(O)=C1\C(=O)C(CC(C)C)N(C(=O)C=Cc2ccccc2)C1=O (stereo not drawn)  MIC (Stenotrophomonas maltophilia; microbial growth; ATCC13637): > 200 µg/mL
O=C1NC(=S)N/C1=C\c1ccc(-c2ccc(N(c3ccccc3)c3ccccc3)cc2)c2ccccc12  MBC (Streptococcus pyogenes; microbial killing, broth dilution; ATCC19615): > 1000 µg/mL
Cc1ccccc1-c1c(-c2ccccn2)nc2n1CCC2  EC50 (Leishmania infantum; parasite growth; 5 days, intracellular, amastigote): 1 µM
C[Si](C)(C)c1cc(C(=O)[C@H](Cc2ccccc2)NC(=O)[C@H](Cc2ccccc2)NC(=O)N2CCOCC2)no1 (mixture of isomers)  IC50 (Leishmania infantum; parasite growth; intracellular, amastigote): > 64 µM
O=C1NC(=S)N/C1=C\c1c2ccccc2c(-c2ccc(N(c3ccccc3)c3ccccc3)cc2)c2ccccc12  MBC (Streptococcus pyogenes; microbial killing, broth dilution; ATCC19615): > 1000 µg/mL
Clc1cccc(-c2c(-c3ccccn3)nc3n2CCC3)c1  EC50 (Leishmania infantum; parasite growth; 5 days, intracellular, amastigote): 0.794 µM
CCOC(=O)C1=C(C)N2NC(C)(c3ccccc3O)N(C(Cc3c[nH]c4ccccc34)C(=O)O)C2=NC1c1ccc(Cl)cc1 (stereo not drawn)  inhibition zone (Streptococcus pyogenes; microbial growth; ATCC19615; 15 µg/mL, 24 h): 31 mm
O=C(O)CN1C(=O)/C(=C/c2ccc(-c3ccc(N(c4ccccc4)c4ccccc4)cc3)c3ccccc23)SC1=S  MIC (Streptococcus pyogenes; microbial growth, broth dilution; ATCC19615): 1000 µg/mL (≈ 1750 µM)
C/C(O)=C1\C(=O)C(CC(C)C)N(C(=O)CCCCCc2ccccc2)C1=O (stereo not drawn)  MIC (Stenotrophomonas maltophilia; microbial growth; ATCC13637): > 200 µg/mL
O=C(N[C@@H](Cc1ccccc1)C(=O)c1ncc(-c2ccccc2)o1)[C@H](Cc1ccccc1)NC(=O)N1CCOCC1  IC50 (Leishmania infantum; parasite growth; intracellular, amastigote): > 64 µM
c1ccc(-c2c(-c3ccccn3)nc3n2CCC3)cc1  EC50 (Leishmania infantum; parasite growth; 5 days, intracellular, amastigote): 2 µM
CC(=O)C1=C(C)N2NC(C)(c3ccccc3O)N(C(Cc3c[nH]c4ccccc34)C(=O)O)C2=NC1c1ccc(Cl)cc1 (stereo not drawn)  inhibition zone (Streptococcus pyogenes; microbial growth; ATCC19615; 15 µg/mL, 24 h): 32 mm
O=C(O)CN1C(=O)/C(=C/c2ccc(-c3ccc(N(c4ccccc4)c4ccccc4)cc3)cc2)SC1=S  MBC (Streptococcus mutans; microbial killing, broth dilution; ATCC25175): > 1000 µg/mL
CCOC(=O)C1=C(C)N2NC(C)(c3ccccc3O)N(C(C)C(=O)O)C2=NC1c1ccc(Cl)cc1 (stereo not drawn)  inhibition zone (Streptococcus pyogenes; microbial growth; ATCC19615; 10 µg/mL, 24 h): 14 mm
O=C(N[C@H](CCc1ccccc1)C(=O)c1cc(Cc2ccccc2)on1)[C@H](Cc1ccccc1)NC(=O)N1CCOCC1  IC50 (Leishmania infantum; parasite growth; intracellular, amastigote): > 64 µM
CN(c1ccc(F)cc1)c1c(-c2ccc(F)cn2)nc2ccccn12  EC50 (Leishmania infantum; parasite growth; intracellular, amastigote): 1.26 µM
O=C(N[C@@H](Cc1ccccc1)C(=O)c1noc(-c2ccccc2)n1)[C@H](Cc1ccccc1)NC(=O)N1CCOCC1  IC50 (Leishmania infantum; parasite growth; intracellular, amastigote): > 64 µM
Fc1ccc(Nc2c(Cn3cccn3)nc3ccccn23)cc1  IC50 (Leishmania infantum; parasite growth; intracellular, amastigote): > 64 µM
CC(=O)C1=C(C)N2NC(c3ccccc3O)N(C(Cc3c[nH]c4ccccc34)C(=O)O)C2=NC1c1ccc(Cl)cc1 (stereo not drawn)  inhibition zone (Streptococcus pyogenes; microbial growth; ATCC19615; 15 µg/mL, 24 h): 30 mm
O=C1C(=Cc2ccccc2)Oc2ccccc21  inhibition (Streptococcus mutans; microbial growth; UA159; 50 µM): 80%
O=C1NC(=S)S/C1=C\c1c2ccccc2c(-c2ccc(N(c3ccccc3)c3ccccc3)cc2)c2ccccc12  MBC (Streptococcus pyogenes; microbial killing, broth dilution; ATCC19615): > 1000 µg/mL
CC(C(=O)O)N1C2=NC(c3ccc(Cl)cc3)C3=C(OC(C)(C)OC3=O)N2NC1(C)c1ccccc1O (stereo not drawn)  inhibition zone (Streptococcus pyogenes; microbial growth; ATCC19615; 10 µg/mL, 24 h): 8 mm
CCCCCCC/C=C/C(=O)N1C(=O)/C(=C(/C)O)C(=O)C1Cc1ccc(O)cc1 (stereo not drawn)  MIC (Stenotrophomonas maltophilia; microbial growth; ATCC13637): 100 µg/mL (≈ 250 µM)
CCOC(=O)C1=C(C)N2NC(c3ccccc3O)N(C(Cc3c[nH]c4ccccc34)C(=O)O)C2=NC1c1ccc(Cl)cc1 (stereo not drawn)  inhibition zone (Streptococcus pyogenes; microbial growth; ATCC19615; 15 µg/mL, 24 h): 32 mm
O=C(N[C@@H](Cc1ccccc1)C(=O)c1ncc(-c2ccccc2)s1)[C@H](Cc1ccccc1)NC(=O)N1CCOCC1  IC50 (Leishmania infantum; parasite growth; intracellular, amastigote): 32.5 µM
CCCCCCC/C=C/C(=O)N1C(=O)/C(=C(\O)c2ccccc2)C(=O)C1CC(C)C (stereo not drawn)  MIC (Stenotrophomonas maltophilia; microbial growth; ATCC13637): > 200 µg/mL
CC(C(=O)O)N1c2nc(-c3ccc(Cl)cc3)c(C#N)c(=O)n2NC1(C)c1ccccc1O (stereo not drawn)  inhibition zone (Streptococcus pyogenes; microbial growth; ATCC19615; 10 µg/mL, 24 h): 16 mm
Fc1ccc(Nc2c(-c3ccccn3)nc3ccccn23)nc1  EC50 (Leishmania infantum; parasite growth; 5 days, intracellular, amastigote): > 63.1 µM
O=C(N[C@@H](Cc1ccccc1)C(=O)c1c[nH]nn1)[C@H](Cc1ccccc1)NC(=O)N1CCOCC1  IC50 (Leishmania infantum; parasite growth; intracellular, amastigote): > 64 µM
O=C(O)CN1C(=O)/C(=C/c2ccc(-c3ccc(N(c4ccccc4)c4ccccc4)cc3)c3ccccc23)NC1=S  MIC (Streptococcus pyogenes; microbial growth, broth dilution; ATCC19615): > 1000 µg/mL
Cc1ccc2nc(-c3ccccc3)c(CNc3cccc(C(F)(F)F)c3)n2c1  IC50 (Leishmania infantum; parasite growth; intracellular, amastigote): 32 µM
O=C(Nc1ccccc1-c1ccc(F)c(F)c1)c1nccnc1C(F)(F)F  EC50 (Diaporthe citri; microbial growth): > 100 µg/mL
COc1ccc2nc(-c3ccccn3)c(Nc3ccc(F)cc3)n2c1  IC50 (Leishmania infantum; parasite growth; intracellular, amastigote): 2.16 µM
O=C(O)CN1C(=O)/C(=C/c2c3ccccc3c(-c3ccc(N(c4ccccc4)c4ccccc4)cc3)c3ccccc23)SC1=S  MIC (Streptococcus pyogenes; microbial growth, broth dilution; ATCC19615): > 1000 µg/mL
